The source made the active and inactive calls.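 How the source made its calls, unless noted: active means GFP response above 150% of the DMSO level; inconclusive means fewer than 70 events counted for a yeast strain; inactive means the rest.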
How the values were obtained:
[1] = RPL19A-GFP modulators, yeast TOR pathway, confirmation, cell-based, S. cerevisiae, flow cytometry, cherry picks, mother/daughter gates (AID 2270;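 active means GFP response below 50% of the DMSO control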); settings: S. cerevisiae RPL19A-GFP strain, 3 h, at 10 µM, stronger effect = lower value, 100 = same GFP as DMSO wells
[2] = LAP4-GFP expression modulators in yeast, confirmation, cell-based, cherry picks, flow cytometry, mother/daughter gates (AID 2271;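 active means GFP response above 150% of the DMSO control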;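 further: ratio of sample to DMSO plate mean so 100% equals DMSO level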); settings: S. cerevisiae LAP4-GFP strain, 3 h, at 10 µM, stronger effect = higher value, 100 means same as DMSO control
Outline: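 System – GFP-fusion yeast strain · Amount – 0.2 OD600 cells · Buffer or medium – SC growth medium · Dosing – single test-compound dose, 10 µM final · Schedule – 3 h treatment at 30 °C with rotation · Detection – GFP by flow cytometry · Read-out – per-gate (all, mother, daughter) GFP response vs DMSO · Benchmarks – positive rapamycin (400 ng/mL), negative DMSO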

[3] = modulators of MEP2-GFP levels in yeast, confirmation, S. cerevisiae, flow cytometry GFP, cherry picks (AID 2272;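 active means GFP response above 150% of the DMSO control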;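 further: ratio of well signal to plate DMSO mean so 100% equals DMSO level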); settings: S. cerevisiae MEP2-GFP strain, 3 h, at 10 µM, stronger effect = higher value
[4] = AGP1-GFP expression modulators, hit retest, confirmation, cell-based, flow cytometry, S. cerevisiae, cherry picks (AID 2273);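 further: median GFP channel fluorescence over the whole cell population gate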; settings: S. cerevisiae AGP1-GFP strain, 3 h, at 10 µM
[5] = modulators of CIT2-GFP expression in yeast, confirmation, S. cerevisiae, GFP fusion, cherry picks, mother/daughter gates (AID 2274); settings: S. cerevisiae CIT2-GFP strain, flow cytometry, 3 h, at 10 µM, stronger effect = higher value
[6] = measured here: daughter cell gate
[7] = measured here: mother cell gate
[8] = measured here: daughter cell gate response
[9] = measured here: mother cell gate response

| SMILES | GFP response vs DMSO [1] | GFP response vs DMSO [1, 6] | GFP response vs DMSO [1, 7] | GFP response relative to DMSO [2] | GFP response relative to DMSO [2, 8] | GFP response relative to DMSO [2, 9] | GFP response vs DMSO [3] | GFP response, % of DMSO [4] | GFP response, % of DMSO [5] | GFP response, % of DMSO [5, 6] | GFP response, % of DMSO [5, 7] |
| --- | --- | --- | --- | --- | --- | --- | --- | --- | --- | --- | --- |
| Cc1cc(-n2nc(C)cc2C)n2ncc(-c3ccccc3)c2n1 | 105% (inactive) | 101% | 106% | 95.7% (inactive) | 95.9% | 96.2% | 103% (inactive) | 102% (inactive) | 97.3% (inactive) | 95.6% | 98.1% |
| O=C(Nc1cc(Sc2ccccn2)cc([N+](=O)[O-])c1)c1ccc([N+](=O)[O-])cc1 | 97.8% (inactive) | 98.4% | 96.9% | 98.9% (inactive) | 101% | 98.4% | 110% (inactive) | 104% (inactive) | 107% (inactive) | 106% | 106% |
| N#C/C(=C\c1c(N(Cc2ccccc2)Cc2ccccc2)nc2ccccn2c1=O)C(N)=O | 98.4% (inactive) | 99.2% | 98.2% | 99.8% (inactive) | 97.2% | 102% | 102% (inactive) | 104% (inactive) | 106% (inactive) | 101% | 109% |
| COc1ccc(N2C(=O)C(Cl)=C(Nc3ccccc3OC)C2=O)cc1 | 101% (inactive) | 98.4% | 102% | 98.2% (inactive) | 94.2% | 98.4% | 105% (inactive) | 98% (inactive) | 97.3% (inactive) | 97.4% | 98.1% |
| COc1cccc(C(=O)Nc2ccccc2)c1 | 98.2% (inactive) | 97.4% | 96.7% | 106% (inactive) | 102% | 106% | 105% (inactive) | 95.2% (inactive) | 94% (inactive) | 93.6% | 92.6% |
| O=C(/C=C/c1c(F)cccc1Cl)c1ccc(F)cc1 | 104% (inactive) | 104% | 101% | 118% (inactive) | 120% | 120% | 157% (inactive) | 104% (inactive) | 126% (inactive) | 129% | 120% |
| CCCc1[nH]nc2c1C(c1ccc(OC)cc1OC)C(C#N)=C(N)O2 (stereo not given) | 99.8% (inactive) | 99.9% | 99.8% | 92.8% (inactive) | 91.2% | 95.1% | 105% (inactive) | 90.4% (inactive) | 94% (inactive) | 89.9% | 91.4% |
| O=S(=O)(c1ccccc1)N1N=C(c2ccccc2)CC1c1ccccc1 (stereo not given) | 105% (inactive) | 105% | 103% | 97% (inactive) | 97.5% | 97.3% | 112% (inactive) | 99.4% (inactive) | 106% (inactive) | 108% | 104% |
| O=C(c1cccc(COCC(F)(F)C(F)F)c1)N1CCN(c2ccccc2)CC1 | 101% (inactive) | 101% | 102% | 100% (inactive) | 97.9% | 97.5% | 104% (inactive) | 102% (inactive) | 97.8% (inactive) | 96.4% | 98% |
| COc1ccc(-c2sc(C(=O)c3ccc(Cl)cc3Cl)cc2CC(=O)O)cc1 | 96% (inactive) | 95.9% | 95.8% | 130% (inactive) | 127% | 131% | 122% (inactive) | 101% (inactive) | 104% (inactive) | 105% | 104% |
| Oc1c(CN2CCN(c3ccccc3)CC2)cc(Br)c2cccnc12 | 99.6% (inactive) | 101% | 95.9% | 220% (active) | 168% | 231% | 153% (inactive) | 81.5% (inactive) | 103% (inactive) | 99.1% | 93.8% |
| COC(=O)Cc1ccc(OCc2ccc(Cl)nc2)cc1 | 97.8% (inactive) | 97.5% | 98.6% | 107% (inactive) | 107% | 106% | 97.5% (inactive) | 101% (inactive) | 95% (inactive) | 94.6% | 94.5% |
| COc1ccc(S(=O)(=O)NCC(=O)N(CC(=O)NCc2ccco2)Cc2ccc(F)cc2)cc1 | 100% (inactive) | 98.8% | 101% | 99.5% (inactive) | 99.1% | 100% | 99% (inactive) | 103% (inactive) | 103% (inactive) | 105% | 101% |
| Cc1noc2ncnc(Sc3c(Cl)cccc3Cl)c12 | 101% (inactive) | 102% | 99.8% | 94.1% (inactive) | 94.4% | 94% | 100% (inactive) | 88.6% (inactive) | 105% (inactive) | 105% | 104% |
| COC(=O)Cn1c(C)c(/C=C/c2cc[n+](C)cc2)c2ccccc21 | 100% (inactive) | 99.6% | 101% | 119% (inactive) | 121% | 117% | 129% (inactive) | 99.7% (inactive) | 117% (inactive) | 121% | 113% |
